The source of these data is ChEMBL document CHEMBL4024771, “Optimization of Orally Bioavailable Enhancer of Zeste Homolog 2 (EZH2) Inhibitors Using Ligand and Property-Based Design Strategies: Identification of Development Candidate …” (J Med Chem, 2018).

The structures appear in SMILES notation. Values after ≈ are worked out from the molar mass of the structure shown.

Chain of Histone-lysine N-methyltransferase EZH2 (Homo sapiens, UniProt Q15910, Y641N) (Q15910 whole entry Y641N): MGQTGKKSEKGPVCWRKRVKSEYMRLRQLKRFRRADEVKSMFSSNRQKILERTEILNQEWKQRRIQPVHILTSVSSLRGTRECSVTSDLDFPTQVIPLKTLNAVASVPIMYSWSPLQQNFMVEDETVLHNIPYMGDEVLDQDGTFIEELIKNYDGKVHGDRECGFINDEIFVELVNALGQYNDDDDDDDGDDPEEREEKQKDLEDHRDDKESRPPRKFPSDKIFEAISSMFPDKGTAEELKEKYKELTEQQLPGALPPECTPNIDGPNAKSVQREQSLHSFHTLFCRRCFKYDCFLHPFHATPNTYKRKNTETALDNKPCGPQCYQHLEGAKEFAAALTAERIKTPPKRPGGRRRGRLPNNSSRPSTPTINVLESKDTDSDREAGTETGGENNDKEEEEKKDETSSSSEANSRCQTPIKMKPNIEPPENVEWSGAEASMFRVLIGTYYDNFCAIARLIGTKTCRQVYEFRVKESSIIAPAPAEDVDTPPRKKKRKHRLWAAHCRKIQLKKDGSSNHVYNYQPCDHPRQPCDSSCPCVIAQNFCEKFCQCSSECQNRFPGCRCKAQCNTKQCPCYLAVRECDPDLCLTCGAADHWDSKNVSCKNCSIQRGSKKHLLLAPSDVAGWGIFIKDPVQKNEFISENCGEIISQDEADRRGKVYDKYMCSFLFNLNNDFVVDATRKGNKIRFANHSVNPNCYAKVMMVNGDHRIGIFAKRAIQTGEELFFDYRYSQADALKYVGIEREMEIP

Tested on in one series: not listed separately
The experiment in a line: Intrinsic clearance in human liver microsomes assessed per mg protein at 1 uM preincubated for 10 mins followed by NADPH addition measured after 45 mins by LC-MS/MS analysis. The following applies: liver microsomes, read-out: CLH. The format is ADME, microsome. In a few lines:
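Test compound (1 μM) with pooled liver microsomes (0.8 mg/mL protein) in 100 mM potassium phosphate pH 7.4, 10 min preincubation, started with 2 mM NADPH, 45 min at 37 °C, in triplicate. Samples quenched with cold methanol containing buspirone internal standard, analysed by LC−MS/MS. CLint derived from t1/2 of parent loss (log-linear slope).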
Background: Microsomes from liver hold many membrane-bound enzymes, among them those of drug oxidation.
Take `COC(C)c1cc(Cl)c2c(c1Cl)C(=O)N(Cc1c(C)cc(C)[nH]c1=O)CC2` (single isomer, unassigned; (+)): the microsomal CLint at 1 µM was found to be 190 µL/min/mg.
Same read-out and setting: as for `CCC(OC)c1cc(Cl)c2c(c1Cl)C(=O)N(Cc1c(C)cc(C)[nH]c1=O)CC2` (single isomer, unassigned; (-)), the figure is 119 µL/min/mg.
On the same count and under the same terms, as for `COC(c1cc(Cl)c2c(c1Cl)C(=O)N(Cc1c(C)cc(C)[nH]c1=O)CC2)C1CCOC1` (single isomer, unassigned; (-)), the figure is 136 µL/min/mg; as for `COC(c1cc(Cl)c2c(c1Cl)C(=O)N(Cc1c(C)cc(C)[nH]c1=O)CC2)C1CCOCC1` (single isomer, unassigned; (-)), 130 µL/min/mg; as for `COC(c1cc(Cl)c2c(c1Cl)C(=O)N(Cc1c(C)cc(C)[nH]c1=O)CC2)C1CCN(C)CC1` (single isomer, unassigned; (-)), below 13.4 µL/min/mg.
On the same count and under the same terms, as for `COC(c1cc(Cl)c2c(c1Cl)C(=O)N(Cc1c(C)cc(C)[nH]c1=O)CC2)C1CCN(C(C)=O)CC1` (single isomer, unassigned; (-)), the figure is 50.3 µL/min/mg.

A further series concerns the target Histone-lysine N-methyltransferase EZH2 (Homo sapiens, UniProt Q15910, Y641N). The experiment in a line: Inhibition of EZH2 Y641N mutant (unknown origin) using oligonucleosomes as substrate after 60 mins in presence of [3H]SAM by scintillation counting analysis.
Conditions: not given
In general, Ki refers to a dissociation constant, usually derived from enzyme kinetics or from competition with a known ligand. In the case of `CCC(OC)c1cc(Cl)c2c(c1Cl)C(=O)N(Cc1c(C)cc(C)[nH]c1=O)CC2` (single isomer, unassigned; (-)), the Ki was determined as 8 nM.
On the same count and under the same terms, as for `COC(c1cc(Cl)c2c(c1Cl)C(=O)N(Cc1c(C)cc(C)[nH]c1=O)CC2)C1CCOC1` (single isomer, unassigned; (-)), the figure is 130 nM; as for `COC(c1cc(Cl)c2c(c1Cl)C(=O)N(Cc1c(C)cc(C)[nH]c1=O)CC2)C1CCOCC1` (single isomer, unassigned; (-)), 310 nM; as for `COC(c1cc(Cl)c2c(c1Cl)C(=O)N(Cc1c(C)cc(C)[nH]c1=O)CC2)C1CCN(C)CC1` (single isomer, unassigned; (-)), 260 nM.

Tested on in a further series: not listed separately
Put plainly: Kinetic solubility of the compound. The format is physicochemical.
Conditions: not given
For `COC(c1cc(Cl)c2c(c1Cl)C(=O)N(Cc1c(C)cc(C)[nH]c1=O)CC2)C1CCOCC1` (single isomer, unassigned; (-)), the Kinetic_solubility is 57.2 µM.
`COC(c1cc(Cl)c2c(c1Cl)C(=O)N(Cc1c(C)cc(C)[nH]c1=O)CC2)C1CCN(C)CC1` (single isomer, unassigned; (-)) gave a Kinetic_solubility of 499 µM.
As for `COC(c1cc(Cl)c2c(c1Cl)C(=O)N(Cc1c(C)cc(C)[nH]c1=O)CC2)C1CCN(C(C)=O)CC1` (single isomer, unassigned; (-)), the Kinetic_solubility was 498 µM.

The series is the same for the next values; noted with them: read-out: Kinetic_solubility.
In the case of `COC(C)c1cc(Cl)c2c(c1Cl)C(=O)N(Cc1c(C)cc(C)[nH]c1=O)CC2` (single isomer, unassigned; (+)), the solubility kinetic turned out to be 49 µM (≈ 20.1 µg/mL).
On to `CCC(OC)c1cc(Cl)c2c(c1Cl)C(=O)N(Cc1c(C)cc(C)[nH]c1=O)CC2` (single isomer, unassigned; (-)), for which the solubility kinetic was 44 µM (≈ 18.6 µg/mL).
Turning to `COC(c1cc(Cl)c2c(c1Cl)C(=O)N(Cc1c(C)cc(C)[nH]c1=O)CC2)C1CCOC1` (single isomer, unassigned; (-)), the solubility kinetic is 415 µM (≈ 193 µg/mL).

In the next series the test system is KARPAS-422. Put plainly: Antiproliferative activity against human KARPAS422 cells after 72 hrs by resazurin assay. The format is functional, cell-based. The following applies: Homo sapiens, KARPAS-422, 72 h. (Resazurin is reduced to fluorescent resorufin, in cell work by metabolically active cells.)
By IC50 is commonly meant the concentration at which inhibition is half-maximal. Molecule `CCC(OC)c1cc(Cl)c2c(c1Cl)C(=O)N(Cc1c(C)cc(C)[nH]c1=O)CC2` (single isomer, unassigned; (-)) showed a half-inhibitory concentration (IC50) of 270 nM.

The series is the same for the next values; noted with them: karpas-422.
`COC(C)c1cc(Cl)c2c(c1Cl)C(=O)N(Cc1c(C)cc(C)[nH]c1=O)CC2` (single isomer, unassigned; (+)) displayed an IC50 of 696 nM.
Same read-out and setting: the same measure for `COC(c1cc(Cl)c2c(c1Cl)C(=O)N(Cc1c(C)cc(C)[nH]c1=O)CC2)C1CCOC1` (single isomer, unassigned; (-)): 175 nM.
The same measure, in the same setting: the same measure for `COC(c1cc(Cl)c2c(c1Cl)C(=O)N(Cc1c(C)cc(C)[nH]c1=O)CC2)C1CCOCC1` (single isomer, unassigned; (-)): 1150 nM.
`COC(c1cc(Cl)c2c(c1Cl)C(=O)N(Cc1c(C)cc(C)[nH]c1=O)CC2)C1CCN(C)CC1` (single isomer, unassigned; (-)) returned an IC50 of 2320 nM.
Same read-out and setting: the same measure for `COC(c1cc(Cl)c2c(c1Cl)C(=O)N(Cc1c(C)cc(C)[nH]c1=O)CC2)C1CCN(C(C)=O)CC1` (single isomer, unassigned; (-)): 1620 nM.

Tested on in another series: not listed separately
The experiment in a line: Passive permeability in MDCK cells at 2 uM after 90 mins by LC-MS/MS analysis. The format is ADME, cell-based, Canis lupus familiaris. The following applies: dog, mdck, […], 2 µM. The method in brief: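 Low-efflux MDCK cells (MDCK-LE) on 96-well inserts, used on day 4. Monodirectional transport of 2 μM drug in transport buffer with 0.1% DMSO at 37 °C. Donor and receiver sampled at 0 and 90 min for LC−MS/MS. Donor pH 6.5 and 7.4, receiver pH 7.4.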
Molecule `COC(C)c1cc(Cl)c2c(c1Cl)C(=O)N(Cc1c(C)cc(C)[nH]c1=O)CC2` (single isomer, unassigned; (+)) gave a permeability of 37.6 ×10⁻⁶ cm/s.
`CCC(OC)c1cc(Cl)c2c(c1Cl)C(=O)N(Cc1c(C)cc(C)[nH]c1=O)CC2` (single isomer, unassigned; (-)) gave a permeability of 13.5 ×10⁻⁶ cm/s.
In turn, `COC(c1cc(Cl)c2c(c1Cl)C(=O)N(Cc1c(C)cc(C)[nH]c1=O)CC2)C1CCOC1` (single isomer, unassigned; (-)) had a permeability of 18.4 ×10⁻⁶ cm/s.
Still for that read-out and setting: the same measure for `COC(c1cc(Cl)c2c(c1Cl)C(=O)N(Cc1c(C)cc(C)[nH]c1=O)CC2)C1CCOCC1` (single isomer, unassigned; (-)): 16.5 ×10⁻⁶ cm/s; for `COC(c1cc(Cl)c2c(c1Cl)C(=O)N(Cc1c(C)cc(C)[nH]c1=O)CC2)C1CCN(C)CC1` (single isomer, unassigned; (-)): 2.3 ×10⁻⁶ cm/s.
Same read-out and setting: the same measure for `COC(c1cc(Cl)c2c(c1Cl)C(=O)N(Cc1c(C)cc(C)[nH]c1=O)CC2)C1CCN(C(C)=O)CC1` (single isomer, unassigned; (-)): 8.1 ×10⁻⁶ cm/s.

Tested on in a further series: not listed separately
Put plainly: Lipophilicity, log D of the compound at pH 7.4. Conditions: buffer, pH 7.4.
Broadly, the logD is lipophilicity at a set pH, counting ionised and neutral species. Lower therefore signals lower lipophilicity. With `COC(C)c1cc(Cl)c2c(c1Cl)C(=O)N(Cc1c(C)cc(C)[nH]c1=O)CC2` (single isomer, unassigned; (+)), the pH-dependent lipophilicity (logD) stood at 3.4.
Still for that read-out and setting: the same measure for `COC(c1cc(Cl)c2c(c1Cl)C(=O)N(Cc1c(C)cc(C)[nH]c1=O)CC2)C1CCOCC1` (single isomer, unassigned; (-)): 3.5; for `COC(c1cc(Cl)c2c(c1Cl)C(=O)N(Cc1c(C)cc(C)[nH]c1=O)CC2)C1CCN(C)CC1` (single isomer, unassigned; (-)): 1.5.

The target of another series is Histone-lysine N-methyltransferase EZH2 (Homo sapiens, UniProt Q15910). The experiment in a line: Inhibition of EZH2 in human KARPAS422 cells assessed as reduction in H3K27me3 level after 72 hrs by ELISA.
Chain of Histone-lysine N-methyltransferase EZH2 (Homo sapiens, UniProt Q15910) (Q15910 whole entry): as the sequence (Q15910 whole entry Y641N) above, with N641Y counted along it
Conditions: not given
For `CCC(OC)c1cc(Cl)c2c(c1Cl)C(=O)N(Cc1c(C)cc(C)[nH]c1=O)CC2` (single isomer, unassigned; (-)), the 50% inhibitory concentration (IC50) is 65 nM.
Regarding `COC(c1cc(Cl)c2c(c1Cl)C(=O)N(Cc1c(C)cc(C)[nH]c1=O)CC2)C1CCOC1` (single isomer, unassigned; (-)), the IC50 was 1100 nM.
Consider `COC(c1cc(Cl)c2c(c1Cl)C(=O)N(Cc1c(C)cc(C)[nH]c1=O)CC2)C1CCOCC1` (single isomer, unassigned; (-)), for which the half-maximal inhibitory concentration (IC50) amounted to 1460 nM.
Take `COC(c1cc(Cl)c2c(c1Cl)C(=O)N(Cc1c(C)cc(C)[nH]c1=O)CC2)C1CCN(C)CC1` (single isomer, unassigned; (-)): the IC50 stood at 1130 nM.
